Where two headings read alike, the source gives them in different places.
Columns and labels:
IL-6 secretion = assay: IL-6 ELISA, LPS-stimulated HUVECs; assay type: cell-based, Human; details: LPS 10 μg/mL 6 hours
Summary of the method: (§1)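 HUVECs were seeded at 30,000–60,000 cells/well and pre-treated with test compound for 5 or 24 h. They were then stimulated with E. coli O111:B4 LPS at 10 μg/mL for 6 h. Secreted IL-6 or IL-8 in the supernatant was quantified by sandwich ELISA kits per the manufacturer. Statistics used two-way ANOVA with Bonferroni correction.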

ERK5 [1] = target: T1, ERK5 (Homo sapiens, UniProt Q13164); assay: KdELECT biochemical binding assay; details: for binding affinity for ERK5 (in words): Table S1
T1 sequence (Q13164 whole entry): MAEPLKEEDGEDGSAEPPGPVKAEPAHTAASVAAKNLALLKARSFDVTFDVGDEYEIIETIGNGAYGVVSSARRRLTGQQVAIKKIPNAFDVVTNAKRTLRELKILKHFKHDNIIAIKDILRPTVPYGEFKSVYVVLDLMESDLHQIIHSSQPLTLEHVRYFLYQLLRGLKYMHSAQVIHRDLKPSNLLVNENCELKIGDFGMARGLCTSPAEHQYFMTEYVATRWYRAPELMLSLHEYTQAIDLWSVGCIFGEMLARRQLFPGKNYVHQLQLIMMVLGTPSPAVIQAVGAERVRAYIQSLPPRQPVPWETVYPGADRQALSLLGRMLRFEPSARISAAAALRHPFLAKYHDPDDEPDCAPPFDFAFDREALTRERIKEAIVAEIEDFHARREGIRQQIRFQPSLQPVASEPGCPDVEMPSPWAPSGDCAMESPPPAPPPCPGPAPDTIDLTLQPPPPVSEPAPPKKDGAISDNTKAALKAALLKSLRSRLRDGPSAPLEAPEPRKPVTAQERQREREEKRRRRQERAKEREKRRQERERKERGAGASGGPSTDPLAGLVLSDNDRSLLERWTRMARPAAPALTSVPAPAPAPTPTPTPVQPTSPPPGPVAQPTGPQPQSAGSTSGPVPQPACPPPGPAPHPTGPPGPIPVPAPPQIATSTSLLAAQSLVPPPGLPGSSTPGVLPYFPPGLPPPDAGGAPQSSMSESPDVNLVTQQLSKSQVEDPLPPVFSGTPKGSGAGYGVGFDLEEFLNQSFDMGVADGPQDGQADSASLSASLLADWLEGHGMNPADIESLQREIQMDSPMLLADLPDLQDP
Summary of the method: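 Binding constants to ERK5 were determined in an outsourced KdELECT kinase binding assay from an 11-point dose–response curve.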

BT-474 cells = assay: CellTiter-Glo proliferation assay, BT-474; assay type: cell-based, Human; details: for EC50: Homo sapiens, BT-474, 72 h, read-out: anti-proliferative EC50
IL-8 secretion = assay: IL-8 ELISA, LPS-stimulated HUVECs; assay type: cell-based, Human; details: LPS 10 μg/mL 6 hours
Summary of the method: as §1

MOLT4 cells [2] = assay: CellTiter-Glo proliferation assay, MOLT4; assay type: cell-based, Human; details: for EC50: read-out: anti-proliferative EC50
[3] = test system: IL-6 stimulated MM.1S cells; assay: IL-6-induced MM.1S proliferation; assay type: cell-based, Human; details: 500 nM and 1 μM, 5 nM IL-6, 3d
Summary of the method: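 MM.1S cells at 10,000 cells/well were pre-treated for 5 h with test compound at 500 nM or 1 μM. Recombinant human IL-6 (5 nM) was then added. After 72 h, proliferation was read by CellTiter-Glo. Data are mean with standard deviation of three biological replicates.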

SNU-449 cells = assay: CellTiter-Glo proliferation assay, SNU-449; assay type: cell-based, Human; details: for EC50: Homo sapiens, SNU-449, 72 h, read-out: anti-proliferative EC50
ERK5 [4] = target: T1, ERK5; assay: ERK5 degradation in MOLT4 cells; assay type: cell-based; details: for DC50: read-out: DC50 of ERK5 degradation, 5-hour treatment
panel of 468 kinases = assay: scanMAX KINOMEscan selectivity panel; assay type: binding; details: 1 μM
[5] = test system: BRD4 and other members of the BET family proteins; details: ref Wang et al., 2018; cited from earlier work
AURKA = target: T2, AURKA (Homo sapiens, UniProt O14965); assay: AURKA immunoblot in MOLT4 cells; assay type: cell-based; details: 5 hours
T2 sequence (O14965 1-403): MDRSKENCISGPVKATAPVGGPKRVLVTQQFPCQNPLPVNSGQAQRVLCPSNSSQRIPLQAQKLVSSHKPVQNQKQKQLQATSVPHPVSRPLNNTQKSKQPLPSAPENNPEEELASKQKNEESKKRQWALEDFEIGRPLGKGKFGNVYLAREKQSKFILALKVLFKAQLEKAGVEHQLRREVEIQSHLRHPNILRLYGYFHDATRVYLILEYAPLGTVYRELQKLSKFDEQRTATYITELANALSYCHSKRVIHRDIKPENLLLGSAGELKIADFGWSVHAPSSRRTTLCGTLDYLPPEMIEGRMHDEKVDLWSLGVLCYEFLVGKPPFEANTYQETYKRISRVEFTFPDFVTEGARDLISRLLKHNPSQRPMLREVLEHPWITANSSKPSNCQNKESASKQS
Summary of the method: (§2)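 MOLT4 cells (RPMI, 10% heat-inactivated FBS, pen-strep, 37 °C, 5% CO2) were exposed to test compound at a range of concentrations for 5 h. Lysis was in M-PER with protease and phosphatase inhibitors, and lysates were BCA-normalised. Samples were run on 4–12% Bis-Tris gels and blotted to nitrocellulose. ERK5, BRD4, AURKA and actin antibodies were applied overnight at 4 °C. Detection was by IRDye secondaries. Blots are representative of 2–3 biological replicates.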

BRD4 = BRD4 (Homo sapiens, UniProt O60885); assay: BRD4 immunoblot in MOLT4 cells; assay type: cell-based; details: 5 hours
Summary of the method: as §2

MOLT4 cells [6] = assay: global quantitative TMT MS proteomics in MOLT4 cells; assay type: cell-based, Human; details: MOLT4, 250 nM, 5 hours
Summary of the method: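 MOLT4 cells were treated for 5 h with test compound (250 nM, or 100 nM for one degrader) or DMSO (biological triplicate), then harvested by centrifugation. TMT-labelled tryptic peptides were analysed by LC-MS3 on an Orbitrap Fusion Lumos using a 190 min 6–27% acetonitrile gradient. Spectra were searched against Swissprot human. Proteins with ≥2 unique peptides were kept, and abundance relative to DMSO was computed by limma.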

ERK5 [7] = details: read-out: reported IC50 for ERK5; ref Wang et al., 2018; cited from earlier work

SMILES | IL-6 secretion upon LPS stimulation (IL-6 secretion; 5-hour pre-treatment) | IL-6 secretion upon LPS stimulation (IL-6 secretion; 24-hour pre-treatment) | EC50 (BT-474 cells) [nM] | IL-8 secretion upon LPS stimulation (IL-8 secretion; 5-hour pre-treatment) | IL-8 secretion upon LPS stimulation (IL-8 secretion; 24-hour pre-treatment) | EC50 (MOLT4 cells [2]; Homo sapiens, MOLT-4, 72 h) [nM] | EC50 (SNU-449 cells) [nM] | binding affinity for ERK5 (in words) (ERK5 [1]) | also measured
CN1CCN(c2cnc3c(C4CCN(C(=O)c5ccc(OC(F)(F)F)cc5N)CC4)ncnc3c2)CC1 [BAY-885] | no effect | no effect | > 20000 | no effect | no effect | > 10000 | > 20000 | – | Kd (ERK5 [1]): 1 nM; effect on IL-6-induced proliferation [3]: no effect
Cc1ncsc1-c1ccc([C@H](C)NC(=O)[C@H]2C[C@H](O)CN2C(=O)[C@@H](NC(=O)CCCCCN2CCN(c3ccc4c(C5CCN(C(=O)c6ccc(OC(F)(F)F)cc6N)CC5)ncnc4c3)CC2)C(C)(C)C)cc1 [INY-06-089, (2R,4S)-1-((S)-2-(6-(4-(4-(1-(2-amino-4-(trifluoromethoxy)benzoyl)piperidin-4-yl)quinazolin-7-yl)piperazin-1-yl)hexanamido)-3,3-dimethylbutanoyl)-4-hydroxy-N-((S)-1-(4-(4-methylthiazol-5-yl)phenyl)ethyl)pyrrolidine-2-carboxamide] | no effect | – | > 20000 | no effect | – | – | > 20000 | – | ERK5 downregulation (ERK5 [4]; 5 hours, concentrations up to 5 μM): unable to induce ERK5 downregulation; potential off-target kinases (panel of 468 kinases): also inhibits the same kinases
CCOc1cc(C(=O)N2CCC(N3CCN(C)CC3)CC2)ccc1Nc1ncc2c(n1)N(C1CCCC1)c1ccccc1C(=O)N2C [XMD17-109] | reduced | significantly reduced | – | reduced | significantly reduced | – | – | – | anti-proliferative effect (in words) (BT-474 cells; BT-474, 3d treatment): the only compound to display anti-proliferative effects; binding to off-target BET family proteins [5]: binds to and inhibits BRD4 and other members of the BET family proteins; anti-proliferative activity (in words) (MOLT4 cells [2]; MOLT4, 3 days): potent anti-proliferative activities; anti-proliferative effect (in words) (SNU-449 cells; SNU-449, 3d treatment): the only compound to display anti-proliferative effects
Cc1ncsc1-c1ccc([C@H](C)NC(=O)[C@@H]2C[C@@H](O)CN2C(=O)[C@@H](NC(=O)CCCCCN2CCN(C(=O)c3ccc(Nc4ncc5c(n4)N(C4CCCC4)c4ccccc4C(=O)N5C)cc3)CC2)C(C)(C)C)cc1 [INY-05-091, (2S,4R)-1-((S)-2-(6-(4-(4-((11-cyclopentyl-5-methyl-6-oxo-6,11-dihydro-5H-benzo[e]pyrimido[5,4-b][1,4]diazepin-2-yl)amino)benzoyl)piperazin-1-yl)hexanamido)-3,3-dimethylbutanoyl)-4-hydroxy-N-((S)-1-(4-(4-methylthiazol-5-yl)phenyl)ethyl)pyrrolidine-2-carboxamide] | – | – | – | – | – | – | – | high binding affinities | DC50 (ERK5 [4]): 167 nM; AURKA protein levels (AURKA): validated through immunoblot analysis; anti-proliferative activity (in words) (MOLT4 cells [2]; MOLT4, 3 days): potent anti-proliferative activities; BRD4 protein levels (BRD4): potent BRD4 degradation; AURKA protein abundance, proteomics (MOLT4 cells [6]): induced downregulation; BRD3 and BRD4 protein abundance, proteomics (MOLT4 cells [6]): additional downregulated targets; ERK5 (MAPK7) protein abundance, proteomics (MOLT4 cells [6]): potent downregulation
CCC(C)N1c2ccccc2C(=O)N(C)c2cnc(Nc3ccc(C(=O)N4CCN(CCCCCC(=O)N[C@H](C(=O)N5C[C@H](O)C[C@H]5C(=O)N[C@@H](C)c5ccc(-c6scnc6C)cc5)C(C)(C)C)CC4)cc3)nc21 (stereo partly drawn) [INY-05-128, (2S,4R)-1-((2S)-2-(6-(4-(4-((11-(sec-butyl)-5-methyl-6-oxo-6,11-dihydro-5H-benzo[e]pyrimido[5,4-b][1,4]diazepin-2-yl)amino)benzoyl)piperazin-1-yl)hexanamido)-3,3-dimethylbutanoyl)-4-hydroxy-N-((S)-1-(4-(4-methylthiazol-5-yl)phenyl)ethyl)pyrrolidine-2-carboxamide] | – | – | – | – | – | 1100 | – | high binding affinities | DC50 (ERK5 [4]): 281 nM; AURKA protein levels (AURKA): validated through immunoblot analysis; BRD4 protein levels (BRD4): no effect; AURKA protein abundance, proteomics (MOLT4 cells [6]): induced downregulation; ERK5 (MAPK7) protein abundance, proteomics (MOLT4 cells [6]): potent downregulation
CCOc1cc(C(=O)N2CCC(N3CCN(C)CC3)CC2)ccc1Nc1ncc2c(n1)N(S(C)(=O)=O)c1ccccc1C(=O)N2C [AX15836, reference compound] | – | – | > 20000 | – | – | > 10000 | > 20000 | – | effect on IL-6-induced proliferation [3]: no effect
CN1CCN(c2ccc3c(C4CCN(C(=O)c5ccc(OC(F)(F)F)cc5N)CC4)ncnc3c2)CC1 [INY-06-086, (2-amino-4-(trifluoromethoxy)phenyl)(4-(7-(4-methylpiperazin-1-yl)quinazolin-4-yl)piperidin-1-yl)methanone] | – | – | > 20000 | – | – | – | > 20000 | high binding affinity | biochemical selectivity profile across the kinome (panel of 468 kinases; 468 kinases): similarly selective for ERK5 as BAY-885
CCOc1cc(N2CCC(O)CC2)ccc1Nc1ncc2c(n1)N(C)c1ccccc1C(=O)N2C [XMD8-92] | reduced | significantly reduced | – | reduced | significantly reduced | – | – | – | –
CCC(C)N1c2ccccc2C(=O)N(C)c2cnc(Nc3ccc(C(=O)N4CCC(N5CCN(C)CC5)CC4)cc3OC)nc21 (centres unmarked) [JWG-071] | – | – | – | – | – | – | – | – | binding to off-target BET family proteins [5]: significantly reduced affinity; IC50 (ERK5 [7]): 88 nM; EC50 (MOLT4 cells [2]; MOLT4, 3 days): 2400 nM

Reference: publication PMC9675722 (Cell chemical biology, 2022)
